Measured values: ChEMBL document CHEMBL1147561, “Application of the four-component Ugi condensation for the preparation of sulfated glycoconjugate libraries” (Bioorg Med Chem Lett, 2004)

Legend:
[1] = target: Fibroblast growth factor 1 (Homo sapiens, UniProt P05230); assay: Binding affinity for human fibroblast growth factor 1 in surface plasmon resonance (SPR) assay
How it was run: (§1)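 SPR solution affinity format: growth factor pre-equilibrated with ligand in solution, mixture passed over a heparin-immobilized sensor chip. Free (unbound) growth factor binding to heparin raises the SPR response and gives its concentration. Kd calculated from the decline in free growth factor concentration versus ligand concentration. Values are mean and SD of at least two independent measurements.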

[2] = target: T1, Fibroblast growth factor 2 (Homo sapiens, UniProt P09038); assay: Binding affinity for human fibroblast growth factor 2 in surface plasmon resonance (SPR) assay; how it was run: as §1
[3] = target: T1, Fibroblast growth factor 2; assay: Binding affinity for human fibroblast growth factor 2 in surface plasmon resonance (SPR) assay (No binding); how it was run: as §1

Sequence of Fibroblast growth factor 1 (P05230 whole entry): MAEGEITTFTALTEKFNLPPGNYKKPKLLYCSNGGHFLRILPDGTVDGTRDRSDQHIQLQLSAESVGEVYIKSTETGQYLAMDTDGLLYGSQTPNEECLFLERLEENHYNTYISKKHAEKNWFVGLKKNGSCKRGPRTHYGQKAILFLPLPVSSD
T1 sequence (P09038 143-288 limits assumed): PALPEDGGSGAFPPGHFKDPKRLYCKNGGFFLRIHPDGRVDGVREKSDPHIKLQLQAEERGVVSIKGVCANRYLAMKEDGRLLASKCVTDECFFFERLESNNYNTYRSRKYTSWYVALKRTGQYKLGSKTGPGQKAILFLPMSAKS

Row | Kd [1] | Kd [2] | Kd [3] | SMILES
1 | 2340 µM | > 800 µM | – | O=C(CN(CCOS(=O)(=O)O)C(=O)C1OC(OS(=O)(=O)O)C(OS(=O)(=O)O)C(OS(=O)(=O)O)C1OS(=O)(=O)O)NC1CCCCC1 (centres undefined)
2 | 34.3 µM | 287 µM | – | CC(=O)N(CC(=O)NCCO[C@H]1O[C@@H](COS(=O)(=O)O)[C@@H](OS(=O)(=O)O)[C@H](OS(=O)(=O)O)[C@H]1OS(=O)(=O)O)Cc1ccccc1
3 | 6.36 µM | 85 µM | – | O=C(CN(Cc1ccccc1)C(=O)CO[C@@H]1[C@H](OS(=O)(=O)O)O[C@H](COS(=O)(=O)O)[C@H](OS(=O)(=O)O)[C@H]1OS(=O)(=O)O)NCCO[C@H]1O[C@@H](COS(=O)(=O)O)[C@@H](OS(=O)(=O)O)[C@H](OS(=O)(=O)O)[C@H]1OS(=O)(=O)O
4 | 260 µM | 200 µM | – | CO[C@H]1O[C@@H](COCC(=O)N(CC(=O)NC2CCCCC2)Cc2ccccc2)[C@@H](OS(=O)(=O)O)[C@H](OS(=O)(=O)O)[C@H]1OS(=O)(=O)O
5 | 104 µM | 206 µM | – | O=C(CN(Cc1ccccc1)C(=O)C1OC(OS(=O)(=O)O)C(OS(=O)(=O)O)C(OS(=O)(=O)O)C1OS(=O)(=O)O)NCc1ccccc1 (centres undefined)
6 | 62.5 µM | – | > 800 µM | O=C(NC1CCCCC1)C(c1ccccc1)N(Cc1ccccc1)C(=O)C1OC(OS(=O)(=O)O)C(OS(=O)(=O)O)C(OS(=O)(=O)O)C1OS(=O)(=O)O (centres undefined)
7 | 296 µM | 551 µM | – | CO[C@H]1O[C@@H](COCC(=O)N(CCS(=O)(=O)O)CC(=O)NC2CCCCC2)[C@@H](OS(=O)(=O)O)[C@H](OS(=O)(=O)O)[C@H]1OS(=O)(=O)O
8 | 587 µM | 1160 µM | – | O=C(CN(Cc1ccccc1)C(=O)C1OC(OS(=O)(=O)O)C(OS(=O)(=O)O)C(OS(=O)(=O)O)C1O)NC1CCCCC1 (centres undefined)
9 | 10 µM | 34 µM | – | CC(C)(CC(=O)N(CCO[C@H]1O[C@@H](COS(=O)(=O)O)[C@@H](OS(=O)(=O)O)[C@H](OS(=O)(=O)O)[C@H]1OS(=O)(=O)O)CC(=O)NC1CCCCC1)CC(=O)N(CCO[C@H]1O[C@@H](COS(=O)(=O)O)[C@@H](OS(=O)(=O)O)[C@H](OS(=O)(=O)O)[C@H]1OS(=O)(=O)O)CC(=O)NC1CCCCC1
10 | 4.84 µM | 16 µM | – | CO[C@H]1O[C@@H](COCC(=O)N(CC(=O)NCCO[C@H]2O[C@@H](COS(=O)(=O)O)[C@@H](OS(=O)(=O)O)[C@H](OS(=O)(=O)O)[C@H]2OS(=O)(=O)O)Cc2ccccc2)[C@@H](OS(=O)(=O)O)[C@H](OS(=O)(=O)O)[C@H]1OS(=O)(=O)O
11 | 122 µM | 254 µM | – | O=C(CN(Cc1ccccc1)C(=O)C1OC(OS(=O)(=O)O)C(OS(=O)(=O)O)C(OS(=O)(=O)O)C1OS(=O)(=O)O)NC1CCCCC1 (centres undefined)
12 | 32.6 µM | 27.9 µM | – | CO[C@H]1O[C@@H](COCC(=O)N(CC(=O)NC2CCCCC2)[C@H]2CC[C@H](N(CC(=O)NC3CCCCC3)C(=O)COC[C@@H]3O[C@H](OC)[C@H](OS(=O)(=O)O)[C@@H](OS(=O)(=O)O)[C@@H]3OS(=O)(=O)O)CC2)[C@@H](OS(=O)(=O)O)[C@H](OS(=O)(=O)O)[C@H]1OS(=O)(=O)O
